The values below come from the M2OR odorant receptor database.

What all share (conditions): stereoisomer not certain
Experiment [1] has as its target T1, UniProt Q8VGC6.
T1 sequence (whole entry): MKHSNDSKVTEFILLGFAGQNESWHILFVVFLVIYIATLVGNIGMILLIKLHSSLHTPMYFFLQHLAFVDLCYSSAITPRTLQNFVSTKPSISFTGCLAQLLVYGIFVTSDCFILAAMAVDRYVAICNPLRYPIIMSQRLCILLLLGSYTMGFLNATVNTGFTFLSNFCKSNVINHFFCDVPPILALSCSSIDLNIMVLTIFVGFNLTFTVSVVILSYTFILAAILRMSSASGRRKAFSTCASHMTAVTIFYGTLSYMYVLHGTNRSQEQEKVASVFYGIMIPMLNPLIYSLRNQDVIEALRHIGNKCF
Put shortly: (§1)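 Assay methods differ from source to source, frequently being transient luciferase assays in mammalian cell lines. For each receptor–molecule pair, the label responsive (active) applies when the original authors judged the measured signal statistically different from baseline, and non-responsive (inactive) applies otherwise.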

Experiment [2] has as its target T2, UniProt Q8VGD7.
T2 sequence (whole entry): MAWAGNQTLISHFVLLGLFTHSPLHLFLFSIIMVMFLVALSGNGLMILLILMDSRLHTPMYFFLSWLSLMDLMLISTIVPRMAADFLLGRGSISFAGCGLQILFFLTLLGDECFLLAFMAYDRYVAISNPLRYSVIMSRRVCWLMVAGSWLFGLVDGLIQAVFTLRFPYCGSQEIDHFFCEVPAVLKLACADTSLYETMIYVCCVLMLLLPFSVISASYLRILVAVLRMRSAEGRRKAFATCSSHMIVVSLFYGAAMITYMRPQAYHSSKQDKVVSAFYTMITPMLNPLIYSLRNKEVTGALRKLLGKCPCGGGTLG
An outline of the steps: as §1

The target of experiment [3] is T3, UniProt Q8VGH1.
T3 sequence (whole entry): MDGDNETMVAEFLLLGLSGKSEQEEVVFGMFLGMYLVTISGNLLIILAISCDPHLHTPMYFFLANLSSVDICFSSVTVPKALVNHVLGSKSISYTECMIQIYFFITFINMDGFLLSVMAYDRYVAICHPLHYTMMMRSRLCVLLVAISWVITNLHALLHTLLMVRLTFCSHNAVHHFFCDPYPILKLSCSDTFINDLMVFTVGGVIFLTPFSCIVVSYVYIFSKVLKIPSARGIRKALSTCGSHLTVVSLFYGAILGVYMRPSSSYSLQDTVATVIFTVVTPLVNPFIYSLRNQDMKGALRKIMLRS
Put shortly: as §1

The target in experiment [4] is T4, UniProt Q8VGJ1.
T4 sequence (whole entry): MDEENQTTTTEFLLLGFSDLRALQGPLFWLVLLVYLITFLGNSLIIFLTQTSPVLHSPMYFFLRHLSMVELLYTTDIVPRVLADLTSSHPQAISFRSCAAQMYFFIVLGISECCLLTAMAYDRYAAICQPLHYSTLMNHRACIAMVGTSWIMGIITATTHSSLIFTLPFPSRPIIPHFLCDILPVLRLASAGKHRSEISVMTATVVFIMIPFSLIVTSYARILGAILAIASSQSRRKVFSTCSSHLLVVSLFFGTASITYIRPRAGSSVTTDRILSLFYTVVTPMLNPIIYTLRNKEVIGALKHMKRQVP
Put shortly:
as §1

In experiment [5] the target is T5, UniProt Q8VGJ3.
T5 sequence (whole entry): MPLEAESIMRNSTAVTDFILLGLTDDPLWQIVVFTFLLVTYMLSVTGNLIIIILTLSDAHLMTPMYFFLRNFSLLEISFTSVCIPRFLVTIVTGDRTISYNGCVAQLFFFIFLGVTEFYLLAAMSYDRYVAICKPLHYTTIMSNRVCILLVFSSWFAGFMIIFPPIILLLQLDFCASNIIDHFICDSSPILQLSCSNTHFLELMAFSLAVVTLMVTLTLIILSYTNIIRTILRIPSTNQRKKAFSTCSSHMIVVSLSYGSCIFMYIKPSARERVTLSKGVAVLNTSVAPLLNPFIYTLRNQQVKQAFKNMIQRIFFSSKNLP
Put shortly:
as §1

In experiment [6] the target is T6, UniProt Q8VGJ5.
T6 sequence (whole entry): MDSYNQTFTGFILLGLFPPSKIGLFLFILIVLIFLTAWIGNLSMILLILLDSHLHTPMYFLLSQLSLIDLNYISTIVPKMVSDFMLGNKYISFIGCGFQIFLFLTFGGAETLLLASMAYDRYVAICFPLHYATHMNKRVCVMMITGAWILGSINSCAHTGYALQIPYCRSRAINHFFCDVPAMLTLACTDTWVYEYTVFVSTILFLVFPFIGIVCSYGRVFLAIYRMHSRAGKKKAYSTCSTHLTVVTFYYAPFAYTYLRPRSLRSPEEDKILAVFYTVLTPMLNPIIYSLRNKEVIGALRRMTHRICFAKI
An outline of the steps: as §1

The target in experiment [7] is T7, UniProt Q8VGL0.
T7 sequence (whole entry): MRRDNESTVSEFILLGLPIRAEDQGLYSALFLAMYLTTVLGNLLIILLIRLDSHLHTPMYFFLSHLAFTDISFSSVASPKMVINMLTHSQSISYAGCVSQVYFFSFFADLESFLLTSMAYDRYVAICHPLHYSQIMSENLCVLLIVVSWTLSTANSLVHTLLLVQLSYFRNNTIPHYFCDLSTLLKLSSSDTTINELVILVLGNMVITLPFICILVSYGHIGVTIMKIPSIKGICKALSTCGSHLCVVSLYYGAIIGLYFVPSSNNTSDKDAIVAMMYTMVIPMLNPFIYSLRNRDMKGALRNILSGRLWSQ
Put shortly: as §1

In experiment [8] the target is T8, UniProt Q8VGL7.
T8 sequence (whole entry): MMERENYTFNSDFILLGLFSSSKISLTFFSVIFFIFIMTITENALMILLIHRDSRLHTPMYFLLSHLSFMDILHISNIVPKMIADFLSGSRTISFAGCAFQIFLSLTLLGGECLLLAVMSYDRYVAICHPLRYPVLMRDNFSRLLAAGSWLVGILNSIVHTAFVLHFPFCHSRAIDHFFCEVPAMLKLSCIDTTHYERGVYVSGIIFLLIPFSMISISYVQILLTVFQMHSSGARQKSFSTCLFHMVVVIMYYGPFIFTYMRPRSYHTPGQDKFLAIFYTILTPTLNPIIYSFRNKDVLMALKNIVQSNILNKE
An outline of the steps:
as §1

Experiment [9] deals with T9, UniProt Q8VGM2.
T9 sequence (whole entry): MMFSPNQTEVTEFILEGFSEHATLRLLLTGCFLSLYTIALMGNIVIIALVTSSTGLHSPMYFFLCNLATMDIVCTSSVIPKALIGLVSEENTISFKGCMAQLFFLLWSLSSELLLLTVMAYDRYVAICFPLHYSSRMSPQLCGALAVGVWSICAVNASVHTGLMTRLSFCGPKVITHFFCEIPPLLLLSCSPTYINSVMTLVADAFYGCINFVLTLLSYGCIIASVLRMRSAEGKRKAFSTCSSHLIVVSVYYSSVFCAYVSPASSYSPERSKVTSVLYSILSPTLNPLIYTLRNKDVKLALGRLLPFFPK
Put shortly:
as §1

In experiment [10] the target is T10, UniProt Q8VGP6.
T10 sequence (whole entry): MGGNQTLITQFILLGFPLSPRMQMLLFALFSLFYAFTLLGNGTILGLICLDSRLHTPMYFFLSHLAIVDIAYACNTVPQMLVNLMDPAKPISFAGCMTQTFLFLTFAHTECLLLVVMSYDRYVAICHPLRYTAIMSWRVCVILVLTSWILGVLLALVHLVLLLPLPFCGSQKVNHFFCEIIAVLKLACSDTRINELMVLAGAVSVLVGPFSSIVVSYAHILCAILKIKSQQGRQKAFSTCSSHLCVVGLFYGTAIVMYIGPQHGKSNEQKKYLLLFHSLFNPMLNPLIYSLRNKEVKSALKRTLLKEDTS
An outline of the steps: as §1

Experiment [11] concerns the target T11, UniProt Q8VGQ3.
T11 sequence (whole entry): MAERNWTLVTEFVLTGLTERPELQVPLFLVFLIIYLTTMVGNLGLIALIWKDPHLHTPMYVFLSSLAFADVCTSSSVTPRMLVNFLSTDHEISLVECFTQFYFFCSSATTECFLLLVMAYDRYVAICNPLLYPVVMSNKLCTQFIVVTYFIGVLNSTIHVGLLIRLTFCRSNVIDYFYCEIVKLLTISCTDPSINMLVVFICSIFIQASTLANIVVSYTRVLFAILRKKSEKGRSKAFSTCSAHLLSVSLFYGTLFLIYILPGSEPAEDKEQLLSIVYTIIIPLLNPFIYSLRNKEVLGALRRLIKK
Put shortly: as §1

Experiment [12] addresses T12, UniProt Q8VGT4.
T12 sequence (whole entry): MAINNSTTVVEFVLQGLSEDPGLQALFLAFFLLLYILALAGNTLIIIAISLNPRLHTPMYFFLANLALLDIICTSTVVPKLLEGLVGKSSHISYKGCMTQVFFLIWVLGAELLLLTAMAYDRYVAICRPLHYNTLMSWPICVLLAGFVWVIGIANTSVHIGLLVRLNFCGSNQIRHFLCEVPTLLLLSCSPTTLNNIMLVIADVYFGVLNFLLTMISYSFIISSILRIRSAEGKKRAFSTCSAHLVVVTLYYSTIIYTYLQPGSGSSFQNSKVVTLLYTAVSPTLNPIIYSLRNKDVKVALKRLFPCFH
An outline of the steps: as §1

Experiment [13] concerns the target T13, UniProt Q8VGU3.
T13 sequence (whole entry): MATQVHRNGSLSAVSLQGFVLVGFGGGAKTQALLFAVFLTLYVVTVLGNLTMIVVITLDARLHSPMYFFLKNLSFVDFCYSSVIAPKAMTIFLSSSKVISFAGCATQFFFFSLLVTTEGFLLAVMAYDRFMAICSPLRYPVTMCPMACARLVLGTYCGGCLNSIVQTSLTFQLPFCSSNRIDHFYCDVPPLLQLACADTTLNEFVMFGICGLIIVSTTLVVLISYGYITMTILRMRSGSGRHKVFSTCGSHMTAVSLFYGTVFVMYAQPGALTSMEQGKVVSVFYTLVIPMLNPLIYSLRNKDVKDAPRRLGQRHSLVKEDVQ
Put shortly: as §1

Experiment [14] addresses T14, UniProt Q8VGV1.
T14 sequence (whole entry): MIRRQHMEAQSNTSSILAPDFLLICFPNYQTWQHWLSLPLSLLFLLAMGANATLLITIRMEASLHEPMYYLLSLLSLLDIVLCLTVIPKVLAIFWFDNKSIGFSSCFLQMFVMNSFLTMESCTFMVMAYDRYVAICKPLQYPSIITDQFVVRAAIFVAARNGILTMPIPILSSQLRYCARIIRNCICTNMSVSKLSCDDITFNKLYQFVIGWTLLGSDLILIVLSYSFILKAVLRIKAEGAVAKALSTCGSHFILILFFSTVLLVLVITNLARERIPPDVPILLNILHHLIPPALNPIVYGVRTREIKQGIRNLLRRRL
An outline of the steps:
as §1

Experiment [15] has as its target T15, UniProt Q8VGV7.
T15 sequence (whole entry): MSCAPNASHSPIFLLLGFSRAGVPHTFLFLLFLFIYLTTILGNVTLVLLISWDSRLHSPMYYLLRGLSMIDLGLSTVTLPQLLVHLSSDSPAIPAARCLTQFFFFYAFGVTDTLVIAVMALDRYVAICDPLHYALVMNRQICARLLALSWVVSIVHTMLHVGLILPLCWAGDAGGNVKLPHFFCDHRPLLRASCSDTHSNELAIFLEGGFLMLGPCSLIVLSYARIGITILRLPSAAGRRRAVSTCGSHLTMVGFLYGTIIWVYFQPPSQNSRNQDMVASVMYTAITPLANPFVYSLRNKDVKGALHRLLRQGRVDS
Put shortly: as §1

The target in experiment [16] is T16, UniProt Q8VGX3.
T16 sequence (whole entry): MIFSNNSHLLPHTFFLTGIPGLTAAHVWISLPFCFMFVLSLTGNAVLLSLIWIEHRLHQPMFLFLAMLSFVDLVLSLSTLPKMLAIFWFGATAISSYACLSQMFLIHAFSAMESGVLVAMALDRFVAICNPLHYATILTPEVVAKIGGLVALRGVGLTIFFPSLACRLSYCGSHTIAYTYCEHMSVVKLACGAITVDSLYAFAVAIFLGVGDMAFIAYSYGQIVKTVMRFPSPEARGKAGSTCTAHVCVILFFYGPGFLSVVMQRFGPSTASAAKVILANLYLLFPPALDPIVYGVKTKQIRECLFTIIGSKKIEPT
An outline of the steps:
as §1

Experiment [17] addresses T17, UniProt Q8VGX5.
T17 sequence (whole entry): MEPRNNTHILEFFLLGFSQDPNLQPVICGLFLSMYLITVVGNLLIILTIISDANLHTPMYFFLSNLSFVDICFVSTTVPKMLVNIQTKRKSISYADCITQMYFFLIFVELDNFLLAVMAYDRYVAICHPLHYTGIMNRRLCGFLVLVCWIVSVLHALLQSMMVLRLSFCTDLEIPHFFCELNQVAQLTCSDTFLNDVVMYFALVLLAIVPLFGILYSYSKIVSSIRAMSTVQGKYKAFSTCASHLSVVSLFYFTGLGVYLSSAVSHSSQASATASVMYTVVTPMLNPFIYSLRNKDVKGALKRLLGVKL
An outline of the steps:
as §1

`CCCCCC1=C(C)CCC1=O`: the “odorant receptor agonist call” value in experiment [1], in experiment [2], in experiment [3], in experiment [4], in experiment [5] and in [7] was “inactive” throughout. The “odorant receptor agonist call” value in [9], in experiment [10], in experiment [11], in experiment [12], in experiment [13] and in experiment [14] was “inactive” in each case. In addition, the “odorant receptor agonist call” value in experiment [15] and in experiment [16] was “inactive” throughout. For the same compound, the “odorant receptor agonist call” value in [6], in experiment [8] and in [17] was “active” each time.
With `CCCC(=O)OCC`, the “odorant receptor agonist call” value in [1] was “inactive”.
On to `CC(C)=CCCC(C)CC=O` (stereo not drawn), for which the “odorant receptor agonist call” value in experiment [1] is “inactive”.
Consider `CCCC(=O)OC`, for which the “odorant receptor agonist call” value in experiment [1] is “inactive”.
Take `CCCCOC`: the “odorant receptor agonist call” value in [1] was “inactive”.
`CCC(=O)C(=O)CC`: the “odorant receptor agonist call” value in [1], in experiment [2], in experiment [3], in [4], in experiment [5] and in [6] was “inactive” each time. In addition, the “odorant receptor agonist call” value in experiment [7], in experiment [8], in experiment [9], in experiment [10], in experiment [11] and in experiment [12] was “inactive” each time. Moreover, the “odorant receptor agonist call” value in [13], in experiment [14], in experiment [15], in experiment [16] and in experiment [17] was “inactive” throughout.
